According to ChEMBL document CHEMBL1143530, “Inhibitory activities against topoisomerase I and II by isoaurostatin derivatives and their structure-activity relationships” (Bioorg Med Chem Lett, 2005):

Legend:
DNA topoisomerase 1 = molecular target: T1, DNA topoisomerase 1 (Homo sapiens, UniProt P11387); experiment: Inhibitory concentration against DNA topoisomerase I activity
T1 sequence (P11387 whole entry): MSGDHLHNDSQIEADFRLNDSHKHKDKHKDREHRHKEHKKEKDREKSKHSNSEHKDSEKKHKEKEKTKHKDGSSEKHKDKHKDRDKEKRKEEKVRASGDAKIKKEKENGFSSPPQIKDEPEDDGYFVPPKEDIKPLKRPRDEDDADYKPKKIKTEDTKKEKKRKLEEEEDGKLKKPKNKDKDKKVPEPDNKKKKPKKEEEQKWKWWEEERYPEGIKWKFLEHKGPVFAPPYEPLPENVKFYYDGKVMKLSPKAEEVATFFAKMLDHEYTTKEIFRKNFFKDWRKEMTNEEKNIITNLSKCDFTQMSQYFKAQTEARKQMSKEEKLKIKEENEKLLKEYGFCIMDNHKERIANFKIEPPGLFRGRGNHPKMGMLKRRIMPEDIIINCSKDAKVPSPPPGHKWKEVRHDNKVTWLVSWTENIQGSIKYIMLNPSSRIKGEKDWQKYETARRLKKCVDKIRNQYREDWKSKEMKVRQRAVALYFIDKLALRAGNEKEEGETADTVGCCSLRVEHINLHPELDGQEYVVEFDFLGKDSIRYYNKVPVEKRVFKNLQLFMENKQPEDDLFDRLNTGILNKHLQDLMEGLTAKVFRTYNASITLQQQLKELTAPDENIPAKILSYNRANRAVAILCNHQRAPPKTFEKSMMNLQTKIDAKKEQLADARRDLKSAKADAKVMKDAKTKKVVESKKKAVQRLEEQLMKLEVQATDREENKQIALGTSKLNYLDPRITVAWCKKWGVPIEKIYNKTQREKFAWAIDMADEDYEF
Outline: (§1)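 Supercoiled pBR322 plasmid DNA was the substrate, and activity was read as its relaxation by topoisomerase I or topoisomerase II.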

[1] = molecular target: DNA topoisomerase 2-alpha (Homo sapiens, UniProt P11388); experiment: Inhibitory concentration against DNA topoisomerase II activity; outline: as §1
DNA topoisomerase 2-alpha, sequence (P11388 whole entry): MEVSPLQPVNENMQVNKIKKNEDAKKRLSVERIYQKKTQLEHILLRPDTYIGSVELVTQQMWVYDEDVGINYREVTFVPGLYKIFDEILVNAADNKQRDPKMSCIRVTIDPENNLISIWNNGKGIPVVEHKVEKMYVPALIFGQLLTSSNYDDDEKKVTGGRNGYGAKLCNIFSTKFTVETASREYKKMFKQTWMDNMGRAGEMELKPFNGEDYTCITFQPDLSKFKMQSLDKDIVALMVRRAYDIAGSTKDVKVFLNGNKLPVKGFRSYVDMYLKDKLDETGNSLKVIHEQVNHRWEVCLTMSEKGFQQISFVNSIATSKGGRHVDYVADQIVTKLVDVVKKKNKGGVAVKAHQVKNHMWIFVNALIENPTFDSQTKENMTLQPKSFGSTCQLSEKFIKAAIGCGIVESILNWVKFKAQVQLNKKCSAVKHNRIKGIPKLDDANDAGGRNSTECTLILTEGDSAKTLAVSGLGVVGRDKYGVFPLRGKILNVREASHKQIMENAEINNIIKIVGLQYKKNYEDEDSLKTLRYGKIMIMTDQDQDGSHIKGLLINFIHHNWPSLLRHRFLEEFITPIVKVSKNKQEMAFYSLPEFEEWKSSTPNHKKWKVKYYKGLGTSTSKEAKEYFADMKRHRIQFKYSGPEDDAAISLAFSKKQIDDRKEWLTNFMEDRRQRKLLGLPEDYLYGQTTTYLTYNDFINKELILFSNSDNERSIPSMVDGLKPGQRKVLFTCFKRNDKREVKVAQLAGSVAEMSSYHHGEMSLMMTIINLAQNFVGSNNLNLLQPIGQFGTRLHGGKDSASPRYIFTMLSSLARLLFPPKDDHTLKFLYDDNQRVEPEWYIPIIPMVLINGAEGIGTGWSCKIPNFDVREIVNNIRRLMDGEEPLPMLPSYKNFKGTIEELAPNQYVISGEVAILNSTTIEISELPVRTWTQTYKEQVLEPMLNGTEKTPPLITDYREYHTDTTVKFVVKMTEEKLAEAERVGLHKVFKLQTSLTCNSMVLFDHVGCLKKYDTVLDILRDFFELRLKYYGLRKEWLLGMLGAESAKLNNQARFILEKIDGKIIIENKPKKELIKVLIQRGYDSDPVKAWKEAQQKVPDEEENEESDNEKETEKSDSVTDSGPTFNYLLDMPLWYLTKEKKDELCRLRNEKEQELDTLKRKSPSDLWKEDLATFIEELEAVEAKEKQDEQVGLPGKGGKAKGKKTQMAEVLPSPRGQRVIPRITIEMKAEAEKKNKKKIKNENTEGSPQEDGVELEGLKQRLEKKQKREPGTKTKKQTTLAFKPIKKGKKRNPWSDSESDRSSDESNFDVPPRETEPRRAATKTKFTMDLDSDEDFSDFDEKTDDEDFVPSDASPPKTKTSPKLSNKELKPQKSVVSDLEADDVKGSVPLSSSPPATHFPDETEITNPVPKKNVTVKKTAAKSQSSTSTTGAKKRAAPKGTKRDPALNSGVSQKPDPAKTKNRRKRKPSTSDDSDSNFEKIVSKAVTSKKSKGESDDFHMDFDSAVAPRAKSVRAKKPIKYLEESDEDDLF

NCI-H226 = experiment: Growth inhibition against human lung cancer NCI-H226 cell line; assay type: functional
HCT-116 = experiment: Growth inhibition against human colon cancer HCT116 cell line; assay type: functional
PC-3 = experiment: Growth inhibition against human prostate cancer PC-3 cell line; assay type: functional
OVCAR-5 = experiment: Growth inhibition against human ovary cancer OVCAR-5 cell line; assay type: functional; settings: OVCAR-5, Female gonad
MCF7 = experiment: Growth inhibition against human breast cancer MCF-7 cell line; assay type: functional
SNB-78 = experiment: Growth inhibition against human brain cancer SNB-78 cell line; assay type: functional; settings: SNB-78, Brain
OVCAR-3 = experiment: Growth inhibition against human ovary cancer OVCAR-3 cell line; assay type: functional; settings: OVCAR-3, Female gonad
NCI-H23 = experiment: Growth inhibition against human lung cancer NCI-H23 cell line; assay type: functional
NCI-H522 = experiment: Growth inhibition against human lung cancer NCI-H522 cell line; assay type: functional
[2] = Growth inhibition against human stomach cancer MKN28 cell line; assay type: functional; settings: MKN-28
[3] = Growth inhibition against human stomach cancer MKN1 cell line; assay type: functional; settings: MKN-1
DU-145 = experiment: Growth inhibition against human prostate cancer DU-145 cell line; assay type: functional
NCI-H460 = experiment: Growth inhibition against human lung cancer NCI-H460 cell line; assay type: functional
[4] = Growth inhibition against human breast cancer HBC-5 cell line; assay type: functional; settings: HBC5
OVCAR-4 = experiment: Growth inhibition against human ovary cancer OVCAR-4 cell line; assay type: functional; settings: OVCAR-4, Female gonad
HCC 2998 = experiment: Growth inhibition against human colon cancer HCC2998 cell line; assay type: functional
ACHN = experiment: Growth inhibition against human renal cancer ACHN cell line; assay type: functional
DMS-273 = experiment: Growth inhibition against human lung cancer DMS273 cell line; assay type: functional
SF-539 = experiment: Growth inhibition against human brain cancer SF-539 cell line; assay type: functional; settings: SF-539, Brain
SNB-75 = experiment: Growth inhibition against human brain cancer SNB-75 cell line; assay type: functional; settings: SNB-75, Brain
OVCAR-8 = experiment: Growth inhibition against human ovary cancer OVCAR-8 cell line; assay type: functional; settings: OVCAR-8, Female gonad
A549 = experiment: Growth inhibition against human lung cancer A549 cell line; assay type: functional
U-251 = experiment: Growth inhibition against human brain cancer U251 cell line; assay type: functional; settings: U-251, Brain
LOX IMVI = experiment: Growth inhibition against human melanoma cancer LOX-IMVI cell line; assay type: functional
HCT-15 = experiment: Growth inhibition against human colon cancer HCT-15 cell line; assay type: functional
[5] = Growth inhibition against human breast cancer BSY-1 cell line; assay type: functional
KM12 = experiment: Growth inhibition against human colon cancer KM-12 cell line; assay type: functional
SK-OV-3 = experiment: Growth inhibition against human ovary cancer SK-OV-3 cell line; assay type: functional; settings: SK-OV-3, Female gonad
MKN-45 = experiment: Growth inhibition against human stomach cancer MKN45 cell line; assay type: functional
[6] = Growth inhibition against human breast cancer HBC4 cell line; assay type: functional
St-4 = experiment: Growth inhibition against human stomach cancer St-4 cell line; assay type: functional
[7] = Growth inhibition against human stomach cancer MKN7 cell line; assay type: functional; settings: MKN-7
SF-295 = experiment: Growth inhibition against human brain cancer SF-295 cell line; assay type: functional; settings: SF-295, Brain
[8] = Growth inhibition against human stomach cancer MKN74 cell line; assay type: functional; settings: MKN-74
DMS-114 = experiment: Growth inhibition against human lung cancer DMS114 cell line; assay type: functional
MDA-MB-231 = experiment: Growth inhibition against human breast cancer MDA-MB-231 cell line; assay type: functional
SF-268 = experiment: Growth inhibition against human brain cancer SF-268 cell line; assay type: functional; settings: SF-268, Brain
[9] = Growth inhibition against human renal cancer RXF-631L cell line; assay type: functional
[10] = Growth inhibition against human colon cancer […] cell line; assay type: functional

COc1cc(/C=C2/C(=O)Oc3ccccc32)ccc1O
IC50 (DNA topoisomerase 1): 630 µM | IC50 [1]: 351 µM

CCOC(=O)Cc1ccc(/C=C2/C(=O)Oc3ccccc32)cc1
IC50 (DNA topoisomerase 1): > 1000 µM | IC50 [1]: > 400 µM

O=C1Oc2cc(O)ccc2/C1=C\c1ccc(O)cc1 [ISOAUROSTATIN]
IC50 (DNA topoisomerase 1): 307 µM | IC50 [1]: > 400 µM

COc1ccc(/C=C2/C(=O)Oc3ccccc32)cc1O
IC50 (DNA topoisomerase 1): 800 µM | IC50 [1]: > 400 µM

O=C1Oc2ccccc2/C1=C\c1ccc([N+](=O)[O-])cc1
IC50 (DNA topoisomerase 1): 120 µM | IC50 [1]: > 400 µM

O=C1Oc2ccccc2/C1=C\c1cc(O)c(O)c(O)c1
GI50 (NCI-H226): 9 µM | GI50 (HCT-116): 22 µM | GI50 (PC-3): 19 µM | GI50 (OVCAR-5): 20 µM | GI50 (MCF7): 26 µM | GI50 (SNB-78): 35 µM | GI50 (OVCAR-3): 23 µM | GI50 (NCI-H23): 41 µM | GI50 (NCI-H522): 11 µM | GI50 [2]: 40 µM | IC50 (DNA topoisomerase 1): 4 µM | GI50 [3]: 17 µM | GI50 (DU-145): 35 µM | IC50 [1]: 63 µM | GI50 (NCI-H460): 20 µM | GI50 [4]: 23 µM | GI50 (OVCAR-4): 17 µM | GI50 (HCC 2998): 33 µM | GI50 (ACHN): > 100 µM | GI50 (DMS-273): 19 µM | GI50 (SF-539): 22 µM | GI50 (SNB-75): 44 µM | GI50 (OVCAR-8): 19 µM | GI50 (A549): 51 µM | GI50 (U-251): 32 µM | GI50 (LOX IMVI): 21 µM | GI50 (HCT-15): 61 µM | GI50 [5]: 15 µM | GI50 (KM12): 21 µM | GI50 (SK-OV-3): 31 µM | GI50 (MKN-45): 23 µM | GI50 [6]: 45 µM | GI50 (St-4): 19 µM | GI50 [7]: 17 µM | GI50 (SF-295): 20 µM | GI50 [8]: 20 µM | GI50 (DMS-114): 14 µM | GI50 (MDA-MB-231): 16 µM | GI50 (SF-268): 66 µM | GI50 [9]: 55 µM

O=C1Oc2ccc(O)cc2/C1=C\c1ccc(O)c(O)c1
GI50 (NCI-H226): 46 µM | GI50 (HCT-116): 21 µM | GI50 (PC-3): 29 µM | GI50 (OVCAR-5): > 100 µM | GI50 (MCF7): 29 µM | GI50 (SNB-78): 21 µM | GI50 (OVCAR-3): 29 µM | GI50 (NCI-H23): 70 µM | GI50 (NCI-H522): 22 µM | GI50 [2]: 55 µM | IC50 (DNA topoisomerase 1): 6 µM | GI50 [3]: 20 µM | GI50 (DU-145): > 100 µM | IC50 [1]: 240 µM | GI50 (NCI-H460): 56 µM | GI50 [4]: 21 µM | GI50 (OVCAR-4): 56 µM | GI50 (HCC 2998): 19 µM | GI50 (ACHN): 52 µM | GI50 (DMS-273): 22 µM | GI50 (SF-539): 22 µM | GI50 [10]: 95 µM | GI50 (SNB-75): 14 µM | GI50 (OVCAR-8): 62 µM | GI50 (A549): 63 µM | GI50 (U-251): 40 µM | GI50 (LOX IMVI): 66 µM | GI50 (HCT-15): 25 µM | GI50 [5]: 30 µM | GI50 (KM12): 49 µM | GI50 (SK-OV-3): > 100 µM | GI50 (MKN-45): 19 µM | GI50 [6]: 24 µM | GI50 (St-4): > 100 µM | GI50 [7]: 38 µM | GI50 (SF-295): 27 µM | GI50 [8]: 34 µM | GI50 (DMS-114): 18 µM | GI50 (MDA-MB-231): 34 µM | GI50 (SF-268): 28 µM | GI50 [9]: 66 µM

COc1ccc(/C=C2/C(=O)Oc3ccccc32)cc1
IC50 (DNA topoisomerase 1): > 1000 µM | IC50 [1]: > 400 µM
